Assay results published in article PMC6415545 (Nature, 2018).
Where two headings read alike, the source gives them in different places. Marks after values point to notes of the source that are not given here.

T1: human UDP-α-D-glucose-6-dehydrogenase (hUGDH) (Homo sapiens, UniProt O60701)
T1 sequence (O60701 1-464 limits assumed): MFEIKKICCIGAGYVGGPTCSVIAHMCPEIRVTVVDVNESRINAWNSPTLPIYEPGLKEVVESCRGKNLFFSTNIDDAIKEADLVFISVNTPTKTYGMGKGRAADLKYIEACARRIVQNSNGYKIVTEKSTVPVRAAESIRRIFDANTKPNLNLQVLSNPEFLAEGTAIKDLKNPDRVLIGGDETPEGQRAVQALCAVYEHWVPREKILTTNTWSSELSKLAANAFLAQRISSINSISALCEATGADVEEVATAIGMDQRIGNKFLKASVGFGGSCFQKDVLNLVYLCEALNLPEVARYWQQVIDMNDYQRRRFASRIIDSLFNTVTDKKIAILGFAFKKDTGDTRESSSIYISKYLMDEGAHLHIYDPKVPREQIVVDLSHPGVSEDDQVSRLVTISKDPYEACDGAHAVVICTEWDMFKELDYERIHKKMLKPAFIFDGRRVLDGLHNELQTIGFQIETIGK


Assays:
[1] = test system: human UDP-α-D-glucose-6-dehydrogenase (hUGDH); type: biochemical; conditions: for Kcat: UDP-Glc saturation curves, global fit ± standard error
How it was run: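 100 nM hexamer (500 nM dimer constructs) in 50 mM HEPES pH 7.5, 50 mM NaCl, 5 mM EDTA, 25 °C, saturating NAD+, varied UDP-Glc and UDP-Xyl. NADH was read at 340 nm. Frieden fits of early progress curves gave vss.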

[2] = test system: human UDP-α-D-glucose-6-dehydrogenase (hUGDH); test: Steady state kinetics: NAD+ substrate saturation curves; type: biochemical
How it was run: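 Separate 5-min, 25 °C pre-incubations of enzyme and substrate, then mixing. Enzyme was 100 nM hexameric hUGDH in 50 mM HEPES pH 7.5, 50 mM NaCl, 5 mM EDTA, with saturating UDP-Glc and varied NAD+. NADH was followed continuously at 340 nm (6220 M−1cm−1). Progress curves before 10% substrate depletion were fit to Frieden's equation for vss. Saturation curves were fit to the sigmoidal rate equation; n ≥ 10 data points.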

[3] = test system: human UDP-α-D-glucose-6-dehydrogenase (hUGDH); test: Stopped-flow analysis of hUGDH hysteresis; type: biochemical; conditions: hUGDHFL versus hUGDHΔID, pre-steady state progress curves
How it was run: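 Stopped-flow, 25 °C. 500 nM full-length or tail-deleted enzyme in 50 mM HEPES pH 7.5, 50 mM NaCl, 5 mM EDTA was mixed 1:1 with buffer holding substrate and cofactor, giving 250 nM enzyme with both saturating. NADH absorbance at 340 nm was taken every 10–15 ms. Curves were fit to Frieden's equation for lag length; mean and s.d. from ≥ 6 curves.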

[4] = target: T1, human UDP-α-D-glucose-6-dehydrogenase (hUGDH); test: Transient state kinetics of UDP-Xyl binding; conditions: hUGDHFL versus hUGDHΔID
How it was run: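 Stopped-flow intrinsic tryptophan fluorescence at 25 °C (dead time ~1.2 ms): 500 nM enzyme (syringe) mixed with varied UDP-Xyl, excitation 290 nm, emission cutoff filter below 320 nm. Traces were averaged over ≥ 4 replicates per concentration and inner-filter corrected. Six concentrations were globally fit by numerical simulation to a binding-plus-two-isomerization model, selected by confidence contour analysis. Binding free energy used a mM standard state.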

[5] = Thermodynamic shift assay; type: physicochemical; conditions: thermal denaturation, hUGDHFL-dimer versus hUGDHΔID-dimer (Fig. 3d)
How it was run: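 Dimeric constructs at 0.1 mg/mL with 5X SYPRO Orange in 50 mM HEPES pH 7.5, 50 mM NaCl, 5 mM EDTA were spun and equilibrated 20 min. Fluorescence (excitation 470–505 nm, emission 540–570 nm) was recorded every 30 s while heating from 25 to 80 °C at […] in a qPCR instrument. Buffer-control baselines were subtracted; N ≥ 3.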

Hill (h) ([2]; NAD+ saturation (Equation 6))	slowing of the rate of activation hysteresis (E* to E) by the ID-tail [3] [%]	enhancement of the initial UDP-Xyl binding step by the ID-tail [4] [fold]	gain in affinity of the initial UDP-Xyl binding step [4] [kcal/mol]	ΔΔG, change in UDP-Xyl binding free energy ([1]; relative to the hUGDHΔID-A136M)	Molecule	Kcat [1] [s⁻¹]	Kcat ([2]; NAD+ saturation curves) [S^-1]	K0.5 (NAD^+) ([2]; NAD+ saturation, sigmoidal rate equation (Equation 6), hexameric enzyme) [mM]	destabilization by the ID-tail [5] [°C]
0.8 ± 0.1	39	4.4	-0.9	–	FL: full-length human UDP-α-D-glucose-6-dehydrogenase with the native 30-residue ID-tail (residues 465–494) (protein, UniProt O60701 1-494, looked up, full-length) MFEIKKICCIGAGYVGGPTCSVIAHMCPEIRVTVVDVNESRINAWNSPTLPIYEPGLKEVVESCRGKNLFFSTNIDDAIKEADLVFISVNTPTKTYGMGKGRAADLKYIEACARRIVQNSNGYKIVTEKSTVPVRAAESIRRIFDANTKPNLNLQVLSNPEFLAEGTAIKDLKNPDRVLIGGDETPEGQRAVQALCAVYEHWVPREKILTTNTWSSELSKLAANAFLAQRISSINSISALCEATGADVEEVATAIGMDQRIGNKFLKASVGFGGSCFQKDVLNLVYLCEALNLPEVARYWQQVIDMNDYQRRRFASRIIDSLFNTVTDKKIAILGFAFKKDTGDTRESSSIYISKYLMDEGAHLHIYDPKVPREQIVVDLSHPGVSEDDQVSRLVTISKDPYEACDGAHAVVICTEWDMFKELDYERIHKKMLKPAFIFDGRRVLDGLHNELQTIGFQIETIGKKVSSKRIPYAPSGEIPKFSLQDPPNKKPKV	0.8 ± 0.01	0.9 ± 0.08	0.8 ± 0.20	–
–	–	–	–	–	hUGDH: human UDP-α-D-glucose-6-dehydrogenase, named without a construct (protein, UniProt O60701 1-494, looked up) UDP-glucose 6-dehydrogenase: MFEIKKICCIGAGYVGGPTCSVIAHMCPEIRVTVVDVNESRINAWNSPTLPIYEPGLKEVVESCRGKNLFFSTNIDDAIKEADLVFISVNTPTKTYGMGKGRAADLKYIEACARRIVQNSNGYKIVTEKSTVPVRAAESIRRIFDANTKPNLNLQVLSNPEFLAEGTAIKDLKNPDRVLIGGDETPEGQRAVQALCAVYEHWVPREKILTTNTWSSELSKLAANAFLAQRISSINSISALCEATGADVEEVATAIGMDQRIGNKFLKASVGFGGSCFQKDVLNLVYLCEALNLPEVARYWQQVIDMNDYQRRRFASRIIDSLFNTVTDKKIAILGFAFKKDTGDTRESSSIYISKYLMDEGAHLHIYDPKVPREQIVVDLSHPGVSEDDQVSRLVTISKDPYEACDGAHAVVICTEWDMFKELDYERIHKKMLKPAFIFDGRRVLDGLHNELQTIGFQIETIGKKVSSKRIPYAPSGEIPKFSLQDPPNKKPKV	–	–	–	3.5
–	–	–	–	0.03^g kcal•mol^-1	FL-A136M: full-length hUGDH with the allostery quenching A136M substitution (protein, UniProt O60701 1-494, looked up, variant A136M, full-length) MFEIKKICCIGAGYVGGPTCSVIAHMCPEIRVTVVDVNESRINAWNSPTLPIYEPGLKEVVESCRGKNLFFSTNIDDAIKEADLVFISVNTPTKTYGMGKGRAADLKYIEACARRIVQNSNGYKIVTEKSTVPVRMAESIRRIFDANTKPNLNLQVLSNPEFLAEGTAIKDLKNPDRVLIGGDETPEGQRAVQALCAVYEHWVPREKILTTNTWSSELSKLAANAFLAQRISSINSISALCEATGADVEEVATAIGMDQRIGNKFLKASVGFGGSCFQKDVLNLVYLCEALNLPEVARYWQQVIDMNDYQRRRFASRIIDSLFNTVTDKKIAILGFAFKKDTGDTRESSSIYISKYLMDEGAHLHIYDPKVPREQIVVDLSHPGVSEDDQVSRLVTISKDPYEACDGAHAVVICTEWDMFKELDYERIHKKMLKPAFIFDGRRVLDGLHNELQTIGFQIETIGKKVSSKRIPYAPSGEIPKFSLQDPPNKKPKV	0.7 ± 0.01	–	–	–
